ChEMBL document CHEMBL4765233, “From Lead to Drug Candidate: Optimization of 3-(Phenylethynyl)-1H-pyrazolo[3,4-d]pyrimidin-4-amine Derivatives as Agents for the Treatment of Triple Negative Breast Cancer” (J Med Chem, 2016)
The source made the active and inactive calls. No cut-off for these calls is given here.

Assays:
MDA-MB-231 [1] = assay: Antiproliferative activity against human MDA-MB-231 cells assessed as reduction in cell viability incubated for 72 hrs by MTT assay; assay type: functional, cell-based; details: MDA-MB-231, 72 h
Method in brief: (§1)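 MTT viability assay. ATCC cell lines were grown in designated medium with 10% FBS at 37 °C, 5% CO2. Cells seeded at 1500−30000 per well and incubated 24 h, then exposed to compound (0−10 μg/mL) for 72 h. MTT added for 2−4 h. Formazan dissolved in DMSO (adherent) or acidified SDS overnight (suspension), absorbance read at 570 nm. Triplicates; IC50 calculated.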

Activated CDC42 kinase 1 = Activated CDC42 kinase 1 (Homo sapiens, UniProt Q07912); assay: Inhibition of human recombinant ACK1 (1 to 389 residues) using EFPIYDFLPAKKK as substrate incubated for 40 mins in presence of [gamma33P-ATP] by radiometric scintillation counting analysis
Method in brief: (§2)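 Radiometric kinase assay run as an external profiling service, with ATP at the Km of each kinase. IC50 values are means of two independent experiments.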

[2] = target: Proto-oncogene tyrosine-protein kinase Src (Homo sapiens) (UniProt P12931); assay: Inhibition of Src in human MDA-MB-231 cells assessed as inhibition of FAK phosphorylation at 0.1 to 0.3 uM incubated for 20 hrs by Western blot analysis; assay type: cell-based; details: dose 0.1-0.3 µM
Method in brief: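 MDA-MB-231 cells treated with a series of concentrations for 20 h at 37 °C. Cells washed with ice-cold saline and lysed in RIPA buffer with protease cocktail. Lysates cleared at 12000 rpm for 10 min at 4 °C and protein quantified by Bradford. Equal protein separated by SDS-PAGE, transferred to PVDF and probed with antibodies.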

[3] = target: Ribosomal protein S6 kinase alpha-3 (Homo sapiens, UniProt P51812); assay: Inhibition of human recombinant RSK2 (2 to end residues) using KKKNRTLSVA as substrate incubated for 40 mins in presence of [gamma33P-ATP] by radiometric scintillation counting analysis; method in brief: as §2
Ephrin type-A receptor 7 = Ephrin type-A receptor 7 (Homo sapiens, UniProt Q15375); assay: Inhibition of human recombinant EPHA7 (613 to 909 residues) using KTFCGTPEYLAPEVRREPRILSEEEQEMFRDFDYIADWC incubated for 40 mins in presence of [gamma33P-ATP] by radiometric scintillation counting analysis; method in brief: as §2
[4] = Toxicity against SCID mouse xenografted with human MDA-MB-435 cells assessed as change in body weight at 10 to 40 mg/kg, po QD for 21 days and measured every 3 days; assay type: organism-based; details: in vivo, 504 h, dose 10-40 mg/kg/day, time 21 day
Method in brief: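 Exponential-phase cells washed and injected subcutaneously (5 × 10^6 cells in 100 μL) into 5–6-week SCID mice. At 150–200 mm3, mice randomised to groups of 6. Oral dosing daily in water with 25% PEG400 and 5% DMSO; paclitaxel 10 mg/kg weekly by tail vein. Body weight measured every 3 days and side effects checked daily.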

[5] = Acute toxicity in male Sprague-Dawley rat assessed as increase in body weight at 200 mg/kg, po administered as single dose measured after day 9 and monitored every 3 days; assay type: organism-based; details: in vivo, 72 h, time >9 day
Method in brief: (§3)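 Sprague-Dawley rats (n = 3) received a single oral dose of 200 mg/kg in sterile water with 25% (v/v) PEG400 plus 5% DMSO. Behaviour and side effects were monitored daily, and average body weight was measured every 3 days.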

[6] = target: BDNF/NT-3 growth factors receptor (Homo sapiens, UniProt Q16620); assay: Inhibition of human recombinant TRKB (455 to end residues) using poly(Glu,Tyr)4:1 as substrate incubated for 40 mins in presence of [gamma33P-ATP] by radiometric scintillation counting analysis
[7] = Metabolic stability in dog liver microsomes assessed as parent compound remaining at 1 uM measured after 60 mins in presence of NADPH by HPLC-MS/MS analysis; assay type: ADME, Canis lupus familiaris, Microsome; details: read-out: Stabilty
Method in brief: (§4)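 Compound at 1 μM incubated with 0.5 mg/mL liver microsomes and 1 mM NADPH. Samples taken at 0, 10, 15, 30, 45 and 60 min and quenched with acetonitrile. After centrifugation, supernatant analysed by HPLC-MS/MS, with percent parent remaining relative to the 0 min area.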

MDA-MB-231 [8] = assay: Induction of apoptosis in human MDA-MB-231 cells xenografted in SCID mouse assessed as increase in cleaved caspase-3 level in tumor tissue at 40 mg/kg, po QD for 21 days by immunohistochemical analysis; assay type: functional, organism-based; details: dose 40.0 mg/kg/day, time 21.0 day
Method in brief: (§5)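 SCID mice carried subcutaneous MDA-MB-231 xenografts (5 × 10^6 cells in 100 μL). Oral dosing in water with 25% PEG400 and 5% DMSO began at 150–200 mm3. Tumours were removed at the end of study, formalin-fixed and paraffin-embedded, then immunostained.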

[9] = AUC (0 to t) in Sprague-Dawley rat at 10 mg/kg, po administered via gavage by LC-MS analysis; assay type: ADME, organism-based; design: dose 10 mg/kg; details: in vivo
HepG2 = assay: Antiproliferative activity against human HepG2 cells assessed as reduction in cell viability incubated for 72 hrs by MTT assay; assay type: ADME, cell-based; details: HepG2, 72 h
[10] = Metabolic stability in mouse liver microsomes assessed as parent compound remaining at 1 uM measured after 60 mins in presence of NADPH by HPLC-MS/MS analysis; assay type: ADME, Microsome; details: read-out: Stabilty; method in brief: as §4
L929 = assay: Cytotoxicity against mouse L929 cells assessed as reduction in cell viability incubated for 72 hrs by MTT assay; assay type: cell-based; details: L929, 72 h; method in brief: as §1
MDA-MB-435 = assay: Antitumor activity against human MDA-MB-435 cells xenografted in SCID mouse assessed as tumor growth inhibition administered orally once daily for 21 days and measured every 3 days; assay type: functional; details: dose 10-40 mg/kg/day, time 21.0 day
Method in brief: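 SCID mice (5−6 weeks) injected subcutaneously with 100 μL of cells at 5 × 10^7/mL. At 150−200 mm3 mice randomized, 6 per group. Oral compounds given in water with 25% PEG400 plus 5% DMSO; paclitaxel given 10 mg/kg/week iv. Tumor volume a×b²/2 and body weight measured every 3 days. Inhibition rate (c−d)/c×100% against vehicle control.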

Mus musculus = assay: Reduction in CD31 expression in tumor tissue of SCID mouse xenografted with human MDA-MB-231 cells at 40 mg/kg, po QD for 21 days by immunohistochemical analysis; assay type: functional, organism-based; details: dose 40.0 mg/kg/day, time 21.0 day; method in brief: as §5
[11] = Acute toxicity in male Sprague-Dawley rat assessed as increase in body weight rate at 200 mg/kg, po administered as single dose observed until day 9 and monitored every 3 days; assay type: organism-based; details: in vivo, 216 h, time 9 day; method in brief: as §3
[12] = target: Platelet-derived growth factor receptor alpha (Homo sapiens, UniProt P16234); assay: Inhibition of human recombinant PDGFRalpha (550 to end residues) using poly(Glu, Tyr)4:1 as substrate incubated for 40 mins in presence of [gamma33P-ATP] by radiometric scintillation counting analysis; method in brief: as §2
DU-145 = assay: Antiproliferative activity against human DU-145 cells assessed as reduction in cell viability incubated for 72 hrs by MTT assay; assay type: functional, cell-based; details: DU-145, 72 h; method in brief: as §1

Ephrin type-A receptor 7, sequence (Q15375 whole entry, the tested form may be a part): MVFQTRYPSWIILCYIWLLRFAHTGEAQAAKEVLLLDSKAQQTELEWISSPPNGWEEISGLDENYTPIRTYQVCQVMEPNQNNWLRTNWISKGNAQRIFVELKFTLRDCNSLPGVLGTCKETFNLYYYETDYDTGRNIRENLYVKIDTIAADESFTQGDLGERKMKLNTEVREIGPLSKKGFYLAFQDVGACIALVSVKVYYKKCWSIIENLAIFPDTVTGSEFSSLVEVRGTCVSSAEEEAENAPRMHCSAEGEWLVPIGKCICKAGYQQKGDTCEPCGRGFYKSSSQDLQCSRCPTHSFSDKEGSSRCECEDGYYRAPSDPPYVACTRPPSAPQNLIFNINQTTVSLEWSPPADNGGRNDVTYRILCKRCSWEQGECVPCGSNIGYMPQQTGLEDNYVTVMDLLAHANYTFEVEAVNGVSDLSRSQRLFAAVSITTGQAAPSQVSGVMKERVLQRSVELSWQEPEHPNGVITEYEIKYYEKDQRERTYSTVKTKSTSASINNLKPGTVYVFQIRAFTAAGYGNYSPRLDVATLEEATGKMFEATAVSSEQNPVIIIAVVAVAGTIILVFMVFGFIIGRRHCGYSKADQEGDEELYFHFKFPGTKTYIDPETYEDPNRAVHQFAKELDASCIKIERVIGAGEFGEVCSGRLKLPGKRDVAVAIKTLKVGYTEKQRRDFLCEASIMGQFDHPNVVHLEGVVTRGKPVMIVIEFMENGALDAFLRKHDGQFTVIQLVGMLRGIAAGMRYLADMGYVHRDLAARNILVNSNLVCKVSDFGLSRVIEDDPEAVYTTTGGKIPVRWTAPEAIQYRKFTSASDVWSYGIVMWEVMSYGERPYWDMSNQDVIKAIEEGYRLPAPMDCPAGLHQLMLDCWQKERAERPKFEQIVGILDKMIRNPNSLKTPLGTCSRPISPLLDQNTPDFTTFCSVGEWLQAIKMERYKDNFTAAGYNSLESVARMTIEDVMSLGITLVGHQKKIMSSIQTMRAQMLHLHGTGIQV
BDNF/NT-3 growth factors receptor, sequence (Q16620 whole entry): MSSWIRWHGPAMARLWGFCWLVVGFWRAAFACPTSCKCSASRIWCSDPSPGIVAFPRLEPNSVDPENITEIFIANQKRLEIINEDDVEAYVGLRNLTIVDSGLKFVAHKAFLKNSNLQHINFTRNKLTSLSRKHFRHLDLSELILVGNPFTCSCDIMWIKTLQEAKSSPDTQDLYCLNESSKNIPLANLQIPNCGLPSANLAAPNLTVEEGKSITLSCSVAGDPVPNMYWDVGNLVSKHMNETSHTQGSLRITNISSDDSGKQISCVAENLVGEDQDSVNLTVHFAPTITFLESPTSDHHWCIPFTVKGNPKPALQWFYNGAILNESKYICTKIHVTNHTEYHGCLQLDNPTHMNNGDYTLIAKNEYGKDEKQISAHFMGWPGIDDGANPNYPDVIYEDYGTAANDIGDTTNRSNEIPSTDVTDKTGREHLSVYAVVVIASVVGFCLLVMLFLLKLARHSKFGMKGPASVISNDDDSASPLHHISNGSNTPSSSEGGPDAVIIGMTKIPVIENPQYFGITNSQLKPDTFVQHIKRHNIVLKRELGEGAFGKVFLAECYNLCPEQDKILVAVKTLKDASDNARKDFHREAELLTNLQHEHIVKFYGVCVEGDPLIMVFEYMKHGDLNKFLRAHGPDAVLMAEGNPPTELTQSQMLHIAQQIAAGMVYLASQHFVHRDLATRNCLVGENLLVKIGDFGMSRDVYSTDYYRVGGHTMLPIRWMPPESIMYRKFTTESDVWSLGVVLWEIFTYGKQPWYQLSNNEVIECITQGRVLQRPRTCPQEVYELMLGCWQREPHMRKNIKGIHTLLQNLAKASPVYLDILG
Platelet-derived growth factor receptor alpha, sequence (P16234 whole entry): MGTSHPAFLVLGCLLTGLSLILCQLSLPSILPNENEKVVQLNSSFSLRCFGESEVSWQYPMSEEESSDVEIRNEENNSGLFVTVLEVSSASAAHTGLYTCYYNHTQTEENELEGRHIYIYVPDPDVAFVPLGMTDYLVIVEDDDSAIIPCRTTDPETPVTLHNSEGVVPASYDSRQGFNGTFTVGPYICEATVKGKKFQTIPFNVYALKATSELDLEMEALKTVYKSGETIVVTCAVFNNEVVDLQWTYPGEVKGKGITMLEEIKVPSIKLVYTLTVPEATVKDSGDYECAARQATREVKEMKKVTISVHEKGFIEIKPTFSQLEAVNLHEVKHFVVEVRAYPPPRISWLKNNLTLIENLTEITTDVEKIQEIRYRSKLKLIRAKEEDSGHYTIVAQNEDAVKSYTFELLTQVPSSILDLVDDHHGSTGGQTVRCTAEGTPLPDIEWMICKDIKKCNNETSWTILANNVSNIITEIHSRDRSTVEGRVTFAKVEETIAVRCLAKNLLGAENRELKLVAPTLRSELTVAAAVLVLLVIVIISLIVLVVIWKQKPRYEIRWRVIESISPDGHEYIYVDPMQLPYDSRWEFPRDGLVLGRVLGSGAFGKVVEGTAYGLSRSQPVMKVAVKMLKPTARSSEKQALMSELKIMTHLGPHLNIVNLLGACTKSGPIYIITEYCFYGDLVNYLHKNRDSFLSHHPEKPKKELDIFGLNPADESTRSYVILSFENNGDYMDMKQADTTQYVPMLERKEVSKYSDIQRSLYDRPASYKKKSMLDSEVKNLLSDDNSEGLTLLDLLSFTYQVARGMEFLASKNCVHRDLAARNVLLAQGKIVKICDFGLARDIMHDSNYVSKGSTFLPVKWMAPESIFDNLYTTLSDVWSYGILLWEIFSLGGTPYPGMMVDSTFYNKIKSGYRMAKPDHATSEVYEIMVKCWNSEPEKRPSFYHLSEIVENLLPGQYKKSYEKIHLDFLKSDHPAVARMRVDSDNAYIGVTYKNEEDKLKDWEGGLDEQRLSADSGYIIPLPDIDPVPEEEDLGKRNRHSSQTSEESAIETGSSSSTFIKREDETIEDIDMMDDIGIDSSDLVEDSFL
Proto-oncogene tyrosine-protein kinase Src (Homo sapiens), sequence (P12931 2-536 limits assumed): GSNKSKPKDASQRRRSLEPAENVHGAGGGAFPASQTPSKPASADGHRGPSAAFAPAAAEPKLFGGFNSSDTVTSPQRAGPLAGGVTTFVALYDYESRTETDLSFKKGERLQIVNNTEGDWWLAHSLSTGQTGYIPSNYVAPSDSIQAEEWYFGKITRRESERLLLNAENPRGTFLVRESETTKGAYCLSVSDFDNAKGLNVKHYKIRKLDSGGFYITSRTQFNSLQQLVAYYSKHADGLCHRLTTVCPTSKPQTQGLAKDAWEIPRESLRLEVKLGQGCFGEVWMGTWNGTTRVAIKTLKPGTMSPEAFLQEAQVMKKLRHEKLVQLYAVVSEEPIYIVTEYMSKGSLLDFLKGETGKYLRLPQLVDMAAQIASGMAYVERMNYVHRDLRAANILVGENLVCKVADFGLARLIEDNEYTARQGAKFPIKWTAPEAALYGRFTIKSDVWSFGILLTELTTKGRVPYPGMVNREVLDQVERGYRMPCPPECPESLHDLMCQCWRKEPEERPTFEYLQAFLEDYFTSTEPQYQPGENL
Activated CDC42 kinase 1, sequence (Q07912 whole entry, the tested form may be a part): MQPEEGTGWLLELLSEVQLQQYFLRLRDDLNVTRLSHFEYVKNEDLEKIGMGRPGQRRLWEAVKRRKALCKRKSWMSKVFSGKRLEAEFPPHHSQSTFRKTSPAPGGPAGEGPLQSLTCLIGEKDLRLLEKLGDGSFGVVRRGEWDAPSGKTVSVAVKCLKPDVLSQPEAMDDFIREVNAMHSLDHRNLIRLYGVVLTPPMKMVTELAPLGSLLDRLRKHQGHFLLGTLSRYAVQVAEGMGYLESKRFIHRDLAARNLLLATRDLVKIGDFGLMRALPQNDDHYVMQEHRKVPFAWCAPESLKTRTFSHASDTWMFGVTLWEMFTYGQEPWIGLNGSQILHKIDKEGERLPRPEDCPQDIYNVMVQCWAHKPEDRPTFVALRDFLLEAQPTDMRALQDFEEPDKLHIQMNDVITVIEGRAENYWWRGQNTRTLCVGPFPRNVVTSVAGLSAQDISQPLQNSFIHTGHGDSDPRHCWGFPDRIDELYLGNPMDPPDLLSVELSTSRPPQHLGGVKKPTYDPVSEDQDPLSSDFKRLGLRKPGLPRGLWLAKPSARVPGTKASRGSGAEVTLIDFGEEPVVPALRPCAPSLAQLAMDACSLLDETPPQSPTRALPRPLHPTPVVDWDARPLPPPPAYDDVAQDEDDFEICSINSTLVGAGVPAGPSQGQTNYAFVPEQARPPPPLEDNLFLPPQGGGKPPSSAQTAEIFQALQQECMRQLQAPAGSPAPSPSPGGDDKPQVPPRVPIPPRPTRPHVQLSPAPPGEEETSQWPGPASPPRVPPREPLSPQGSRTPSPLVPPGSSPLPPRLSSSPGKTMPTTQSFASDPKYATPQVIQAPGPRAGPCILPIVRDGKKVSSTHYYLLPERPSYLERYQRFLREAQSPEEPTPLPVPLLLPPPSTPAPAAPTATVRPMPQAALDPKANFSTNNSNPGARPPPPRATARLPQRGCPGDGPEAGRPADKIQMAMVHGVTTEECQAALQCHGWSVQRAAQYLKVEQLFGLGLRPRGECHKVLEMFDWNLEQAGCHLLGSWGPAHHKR

## Cc1ccc(NC(=O)c2ccc(C)c(C(F)(F)F)c2)cc1C#Cc1nn([C@H]2CC[C@H](O)CC2)c2ncnc(N)c12
MDA-MB-231 [1]
  IC50: 0.03 µM
Activated CDC42 kinase 1
  IC50: 0.175 µM
[2]
  inhibition: Active
[3]
  IC50: > 10 µM
Ephrin type-A receptor 7
  IC50: 0.143 µM
[4]
  Activity: Non-Toxic
[5]
  Activity: Non-Toxic
[6]
  IC50: 0.899 µM
[7]
  remaining at 1 h, 1 µM: > 90%
MDA-MB-231 [8]
  Activity: Active
[9]
  AUC(0-t): 2860 ng·h/mL
HepG2
  IC50: > 10 µM
[10]
  remaining at 1 h, 1 µM: > 90%
L929
  IC50: > 10 µM
MDA-MB-435
  Activity: Dose-dependent effect
Mus musculus
  inhibition: Active
[11]
  Activity: Toxic
[12]
  IC50: 1.29 µM
DU-145
  IC50: > 10 µM
